# Assay results from ChEMBL document CHEMBL3124806, “Imidazopyridine-fused [1,3]-diazepinones: synthesis and antiproliferative activity” (Eur J Med Chem, 2014).
# What was measured:
# Type in all cases: functional
# BT-549 = experiment: Cytotoxicity against human BT549 cells assessed as cell growth at 10 uM after 48 hrs by SRB assay relative to untreated control; conditions: BT-549, 48 h, read-out: Activity
# Summary of the method: (§1)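 NCI-60 panel screen at a single concentration of 10 μM with 48 h incubation. Cell density measured by sulforhodamine B protein-binding dye and read spectrophotometrically. Growth expressed as percent of untreated control cells.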
# DU-145 = experiment: Cytotoxicity against human DU145 cells assessed as cell growth at 10 uM after 48 hrs by SRB assay relative to untreated control; conditions: DU-145, 48 h, read-out: Activity; summary of the method: as §1
# PC-3 = experiment: Cytotoxicity against human PC3 cells assessed as cell growth at 10 uM after 48 hrs by SRB assay relative to untreated control; conditions: PC-3, 48 h, read-out: Activity
# Summary of the method: (§2)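 NCI-60 one-dose screen: each agent added at 10 µM, cultures incubated 48 h. Endpoint by sulforhodamine B protein-binding dye read spectrophotometrically; growth expressed as percent of untreated control cells.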
# [1] = Cytotoxicity against human UO31 cells assessed as cell growth at 10 uM after 48 hrs by SRB assay relative to untreated control; conditions: UO-31, 48 h, read-out: Activity
# Summary of the method: (§3)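 NCI-60 single-dose screen. Compounds were added to the cultures at 10 μM and incubated for 48 h. The end point was sulforhodamine B protein staining read spectrophotometrically. Growth is reported as percent of untreated control cells.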
# SN12C = experiment: Cytotoxicity against human SN12C cells assessed as cell growth at 10 uM after 48 hrs by SRB assay relative to untreated control; conditions: read-out: Activity; summary of the method: as §3
# RXF 393 = experiment: Cytotoxicity against human RXF393 cells assessed as cell growth at 10 uM after 48 hrs by SRB assay relative to untreated control; conditions: RXF 393, 48 h, read-out: Activity; summary of the method: as §2
# A498 = experiment: Cytotoxicity against human A498 cells assessed as cell growth at 10 uM after 48 hrs by SRB assay relative to untreated control; conditions: A498, 48 h, read-out: Activity; summary of the method: as §1
# 786-0 = experiment: Cytotoxicity against human […] cells assessed as cell growth at 10 uM after 48 hrs by SRB assay relative to untreated control; conditions: 786-0, 48 h, read-out: Activity; summary of the method: as §1
# [2] = Cytotoxicity against human NCI-ADR-RES cells assessed as cell growth at 10 uM after 48 hrs by SRB assay relative to untreated control; conditions: read-out: Activity; summary of the method: as §2
# [3] = Cytotoxicity against human OVCAR5 cells assessed as cell growth at 10 uM after 48 hrs by SRB assay relative to untreated control; conditions: OVCAR-5, 48 h, read-out: Activity; summary of the method: as §2
# [4] = Cytotoxicity against human OVCAR4 cells assessed as cell growth at 10 uM after 48 hrs by SRB assay relative to untreated control; conditions: OVCAR-4, 48 h, read-out: Activity; summary of the method: as §2
# OVCAR-3 = experiment: Cytotoxicity against human OVCAR3 cells assessed as cell growth at 10 uM after 48 hrs by SRB assay relative to untreated control; conditions: OVCAR-3, 48 h, read-out: Activity; summary of the method: as §2
# [5] = Cytotoxicity against human UACC257 cells assessed as cell growth at 10 uM after 48 hrs by SRB assay relative to untreated control; conditions: UACC-257, 48 h, read-out: Activity; summary of the method: as §3
# SK-MEL-28 = experiment: Cytotoxicity against human SK-MEL-28 cells assessed as cell growth at 10 uM after 48 hrs by SRB assay relative to untreated control; conditions: SK-MEL-28, 48 h, read-out: Activity; summary of the method: as §3
# MDA-MB-435 = experiment: Cytotoxicity against human MDA-MB-435 cells assessed as cell growth at 10 uM after 48 hrs by SRB assay relative to untreated control; conditions: MDA-MB-435, 48 h, read-out: Activity; summary of the method: as §2
# M14 = experiment: Cytotoxicity against human M14 cells assessed as cell growth at 10 uM after 48 hrs by SRB assay relative to untreated control; conditions: M14, 48 h, read-out: Activity; summary of the method: as §1
# Malme-3M = experiment: Cytotoxicity against human MALME-3M cells assessed as cell growth at 10 uM after 48 hrs by SRB assay relative to untreated control; conditions: read-out: Activity; summary of the method: as §1
# LOX IMVI = experiment: Cytotoxicity against human LOXIMVI cells assessed as cell growth at 10 uM after 48 hrs by SRB assay relative to untreated control; conditions: read-out: Activity; summary of the method: as §1
# U-251 = experiment: Cytotoxicity against human U251 cells assessed as cell growth at 10 uM after 48 hrs by SRB assay relative to untreated control; conditions: U-251, 48 h, read-out: Activity; summary of the method: as §3
# SF-295 = experiment: Cytotoxicity against human SF295 cells assessed as cell growth at 10 uM after 48 hrs by SRB assay relative to untreated control; conditions: SF-295, 48 h, read-out: Activity; summary of the method: as §2
# SF-268 = experiment: Cytotoxicity against human SF268 cells assessed as cell growth at 10 uM after 48 hrs by SRB assay relative to untreated control; conditions: SF-268, 48 h, read-out: Activity; summary of the method: as §2
# SW-620 = experiment: Cytotoxicity against human SW620 cells assessed as cell growth at 10 uM after 48 hrs by SRB assay relative to untreated control; conditions: SW-620, 48 h, read-out: Activity; summary of the method: as §3
# KM12 = experiment: Cytotoxicity against human KM12 cells assessed as cell growth at 10 uM after 48 hrs by SRB assay relative to untreated control; conditions: KM12, 48 h, read-out: Activity; summary of the method: as §1
# HCT-15 = experiment: Cytotoxicity against human HCT15 cells assessed as cell growth at 10 uM after 48 hrs by SRB assay relative to untreated control; conditions: HCT-15, 48 h, read-out: Activity; summary of the method: as §1
# HCC 2998 = experiment: Cytotoxicity against human HCC2998 cells assessed as cell growth at 10 uM after 48 hrs by SRB assay relative to untreated control; conditions: HCC 2998, 48 h, read-out: Activity; summary of the method: as §1
# NCI-H522 = experiment: Cytotoxicity against human NCI-H522 cells assessed as cell growth at 10 uM after 48 hrs by SRB assay relative to untreated control; conditions: NCI-H522, 48 h, read-out: Activity; summary of the method: as §2
# NCI-H460 = experiment: Cytotoxicity against human NCI-H460 cells assessed as cell growth at 10 uM after 48 hrs by SRB assay relative to untreated control; conditions: NCI-H460, 48 h, read-out: Activity; summary of the method: as §2
# NCI-H226 = experiment: Cytotoxicity against human NCI-H226 cells assessed as cell growth at 10 uM after 48 hrs by SRB assay relative to untreated control; conditions: NCI-H226, 48 h, read-out: Activity; summary of the method: as §2
# HOP-92 = experiment: Cytotoxicity against human HOP92 cells assessed as cell growth at 10 uM after 48 hrs by SRB assay relative to untreated control; conditions: HOP-92, 48 h, read-out: Activity; summary of the method: as §1
# HOP-62 = experiment: Cytotoxicity against human HOP62 cells assessed as cell growth at 10 uM after 48 hrs by SRB assay relative to untreated control; conditions: HOP-62, 48 h, read-out: Activity; summary of the method: as §1
# SR = experiment: Cytotoxicity against human SR cells assessed as cell growth at 10 uM after 48 hrs by SRB assay relative to untreated control; conditions: read-out: Activity; summary of the method: as §3
# K562 = experiment: Cytotoxicity against human K562 cells assessed as cell growth at 10 uM after 48 hrs by SRB assay relative to untreated control; conditions: K562, 48 h, read-out: Activity; summary of the method: as §1
Compound,growth at 10 µM (BT-549) [%],growth at 10 µM (DU-145) [%],growth at 10 µM [1] [%],growth at 10 µM (SN12C) [%],growth at 10 µM (RXF 393) [%],growth at 10 µM (A498) [%],growth at 10 µM (786-0) [%],growth at 10 µM [2] [%],growth at 10 µM [3] [%],growth at 10 µM [4] [%],growth at 10 µM (OVCAR-3) [%],growth at 10 µM [5] [%],growth at 10 µM (SK-MEL-28) [%],growth at 10 µM (MDA-MB-435) [%],growth at 10 µM (M14) [%],growth at 10 µM (Malme-3M) [%],growth at 10 µM (LOX IMVI) [%],growth at 10 µM (U-251) [%],growth at 10 µM (SF-295) [%],growth at 10 µM (SF-268) [%],also measured
C[C@@H]1NC(c2ccc(Br)cc2)=Nc2nc3ccccn3c2C1=O,49.3,87.7,62,91.8,68.2,69.9,83.1,39.4,82.4,77.5,17.3,70,66.2,-13,31.8,51.8,52.4,54,40.9,83.4,growth at 10 µM (PC-3): 63.2%; growth at 10 µM (SW-620): 38%; growth at 10 µM (KM12): 29.6%; growth at 10 µM (HCT-15): 30.8%; growth at 10 µM (HCC 2998): 69%; growth at 10 µM (NCI-H522): 34.8%; growth at 10 µM (NCI-H460): 32.5%; growth at 10 µM (NCI-H226): 68.3%; growth at 10 µM (HOP-92): 59.5%; growth at 10 µM (HOP-62): 55.8%; growth at 10 µM (SR): 30%; growth at 10 µM (K562): 24.3%
C[C@@H]1NC(c2ccc(N(C)C)cc2)=Nc2nc3ccccn3c2C1=O,88.1,109,53.7,102,111,88.8,102,80.3,90.5,91.8,101,97.6,113,94.5,101,100,87,94.8,92.1,103,growth at 10 µM (SW-620): 85.3%; growth at 10 µM (KM12): 96.3%; growth at 10 µM (HCT-15): 94.7%; growth at 10 µM (HCC 2998): 103%; growth at 10 µM (NCI-H522): 79.4%; growth at 10 µM (NCI-H460): 91.9%; growth at 10 µM (NCI-H226): 77.5%; growth at 10 µM (HOP-92): 33%; growth at 10 µM (HOP-62): 74.2%; growth at 10 µM (SR): 86.6%; growth at 10 µM (K562): 82.2%
O=C1c2c(nc3ccccn23)NC(=O)N2CCC[C@@H]12,82.8,100,95.1,106,104,88.5,98.6,100,101,104,108,91,106,94.9,94.8,93.1,92.8,95.8,100,100,growth at 10 µM (PC-3): 93.8%; growth at 10 µM (SW-620): 106%; growth at 10 µM (KM12): 105%; growth at 10 µM (HCT-15): 99.9%; growth at 10 µM (HCC 2998): 105%; growth at 10 µM (NCI-H522): 106%; growth at 10 µM (NCI-H460): 105%; growth at 10 µM (NCI-H226): 100%; growth at 10 µM (HOP-92): 86.2%; growth at 10 µM (HOP-62): 97.1%; growth at 10 µM (SR): 126%
